Article PMC3656655 (European journal of pharmacology, 2012)
“Also recorded” adds a separate entry of the source. Read-outs that look alike come from different tables or passages of the source.

Columns and labels:
rSERT = rSERT (Rattus norvegicus, UniProt P31652); test: Drug-evoked [3H]5-HT release via rSERT in rat brain synaptosomes; assay type: biochemical; conditions: for Fold more potent than methcathinone as [3H]5-HT releasing agent: SERT release
hNET [1] = target: T1, hNET (Homo sapiens, UniProt P23975); test: Inhibition of hNET-mediated [3H]NE uptake into C6-hNET cells; assay type: cell-based
rNET = rNET (Rattus norvegicus, UniProt Q63380); test: Drug-evoked [3H]MPP+ release via rNET in rat brain synaptosomes; assay type: biochemical
hSERT [2] = target: T2, hSERT (Homo sapiens, UniProt P31645); test: Inhibition of hSERT-mediated [3H]5-HT uptake into human platelets; assay type: cell-based
hDAT = hDAT (Homo sapiens, UniProt Q01959); test: Inhibition of hDAT-mediated [3H]DA uptake into HEK293-hDAT cells; assay type: cell-based
rDAT [3] = target: T3, rDAT (Rattus norvegicus, UniProt P23977); test: Drug-evoked [3H]MPP+ release via rDAT in rat striatal synaptosomes; assay type: biochemical
[4] = tested on: horizontal locomotor activity; conditions: cited from earlier work; for Locomotor effects in vivo compared to methcathinone: ref Foley and Cozzi, 2003
[5] = tested on: horizontal locomotor activity; test: Horizontal locomotor activity during microdialysis; assay type: in vivo; conditions: rat, i.v.; methcathinone 0.3 then 1.0 mg/kg, 4-TFMAP 1.0 then 3.0 mg/kg
Outline: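 Horizontal activity is recorded by a photobeam ring (2.54 cm spacing) in a 43 cm cubic arena, where rats stay overnight and during microdialysis. It is binned every 20 min, from 60 min before to 120 min after two sequential i.v. injections given 60 min apart (saline vehicle, 1 mL/kg). Data are normalized to % of three pre-injection bins and compared with saline controls (n=6; drugs n=7) by two-way ANOVA with Bonferroni.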

[6] = tested on: extracellular 5-HT in nucleus accumbens; test: In vivo microdialysis of nucleus accumbens, dialysate 5-HT; conditions: rat, i.v.; for Effect on extracellular 5-HT in nucleus accumbens: methcathinone 0.3 then 1.0 mg/kg, 4-TFMAP 1.0 then 3.0 mg/kg
Outline: (§1)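 Male Sprague-Dawley rats (300–350 g) under pentobarbital anaesthesia (60 mg/kg i.p.) get a jugular catheter and a nucleus accumbens guide cannula (1.6 mm lateral, 1.6 mm anterior to bregma, 6.0 mm below dura). Next morning, dialysate is collected every 20 min and assayed for DA and 5-HT by HPLC-ECD. After three stable baselines, two i.v. doses in saline (1 mL/kg) are given 60 min apart, with sampling for 120 min. Data are % of mean baseline; n=6 saline, 7 per drug; two-way ANOVA with Bonferroni.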

[7] = tested on: extracellular dopamine in nucleus accumbens; test: In vivo microdialysis of nucleus accumbens, dialysate dopamine; set-up: species or system rat; conditions: i.v.; for Effect on extracellular dopamine in nucleus accumbens: rat, methcathinone 0.3 then 1.0 mg/kg, 4-TFMAP 1.0 then 3.0 mg/kg
Outline: as §1

hNET [8] = target: T1, hNET; conditions: read-out: NET [3H]NE uptake inhibition IC50, ref Cozzi et al., 1999; cited from earlier work
rDAT [9] = target: T3, rDAT; conditions: read-out: DAT [3H]DA uptake inhibition IC50, ref Cozzi et al., 1999; cited from earlier work
hSERT [10] = target: T2, hSERT; conditions: read-out: SERT [3H]5-HT uptake inhibition IC50, ref Cozzi et al., 1999; cited from earlier work
[11] = tested on: extracellular 5-HT in nucleus accumbens; conditions: ref Baumann et al., 2012; Kehr et al. (2011); cited from earlier work
[12] = tested on: extracellular dopamine in nucleus accumbens; conditions: ref Baumann et al., 2012; Kehr et al. (2011); cited from earlier work
human SERT = conditions: read-out: KM as SERT substrate, racemic, ref Cozzi and Foley, 2003; cited from earlier work
[13] = SERT [3H]5-HT release EC50, rat brain synaptosomes, mean ±S.E.M.
[14] = read-out: NET [3H]MPP+ release EC50, mean ±S.E.M.

T3 sequence (P23977 whole entry): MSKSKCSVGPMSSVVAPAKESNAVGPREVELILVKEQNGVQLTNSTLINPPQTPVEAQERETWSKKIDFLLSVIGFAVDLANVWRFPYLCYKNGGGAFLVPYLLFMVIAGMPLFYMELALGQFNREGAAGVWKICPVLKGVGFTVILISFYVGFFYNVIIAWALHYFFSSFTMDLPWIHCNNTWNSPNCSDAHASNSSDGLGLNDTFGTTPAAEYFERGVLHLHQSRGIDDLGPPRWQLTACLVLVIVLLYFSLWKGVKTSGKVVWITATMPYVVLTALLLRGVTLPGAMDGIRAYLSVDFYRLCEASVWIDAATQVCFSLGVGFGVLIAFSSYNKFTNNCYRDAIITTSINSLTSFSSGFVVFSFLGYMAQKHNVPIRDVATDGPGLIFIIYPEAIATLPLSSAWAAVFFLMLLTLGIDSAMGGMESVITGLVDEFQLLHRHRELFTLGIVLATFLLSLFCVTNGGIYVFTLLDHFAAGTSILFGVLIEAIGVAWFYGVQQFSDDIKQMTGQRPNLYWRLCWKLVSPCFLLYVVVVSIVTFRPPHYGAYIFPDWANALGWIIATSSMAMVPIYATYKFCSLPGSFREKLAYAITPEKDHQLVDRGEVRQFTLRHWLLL
T1 sequence (P23975 whole entry): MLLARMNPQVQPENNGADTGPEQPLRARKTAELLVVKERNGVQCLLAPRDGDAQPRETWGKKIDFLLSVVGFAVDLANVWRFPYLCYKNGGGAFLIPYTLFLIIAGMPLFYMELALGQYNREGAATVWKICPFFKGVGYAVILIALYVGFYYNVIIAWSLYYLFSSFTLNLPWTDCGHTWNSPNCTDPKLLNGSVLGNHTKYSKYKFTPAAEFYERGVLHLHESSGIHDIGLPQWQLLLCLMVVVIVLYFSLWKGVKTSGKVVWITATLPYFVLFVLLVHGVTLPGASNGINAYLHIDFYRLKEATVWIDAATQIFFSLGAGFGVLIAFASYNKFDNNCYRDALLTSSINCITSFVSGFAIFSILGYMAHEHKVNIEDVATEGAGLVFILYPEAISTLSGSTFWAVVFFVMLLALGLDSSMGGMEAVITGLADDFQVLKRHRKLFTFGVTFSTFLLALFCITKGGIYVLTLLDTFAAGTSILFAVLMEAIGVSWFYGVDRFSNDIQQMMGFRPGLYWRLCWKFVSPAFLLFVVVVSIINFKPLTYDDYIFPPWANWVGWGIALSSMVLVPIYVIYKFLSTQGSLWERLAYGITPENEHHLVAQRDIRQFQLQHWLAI
rNET, sequence (Q63380 1-617): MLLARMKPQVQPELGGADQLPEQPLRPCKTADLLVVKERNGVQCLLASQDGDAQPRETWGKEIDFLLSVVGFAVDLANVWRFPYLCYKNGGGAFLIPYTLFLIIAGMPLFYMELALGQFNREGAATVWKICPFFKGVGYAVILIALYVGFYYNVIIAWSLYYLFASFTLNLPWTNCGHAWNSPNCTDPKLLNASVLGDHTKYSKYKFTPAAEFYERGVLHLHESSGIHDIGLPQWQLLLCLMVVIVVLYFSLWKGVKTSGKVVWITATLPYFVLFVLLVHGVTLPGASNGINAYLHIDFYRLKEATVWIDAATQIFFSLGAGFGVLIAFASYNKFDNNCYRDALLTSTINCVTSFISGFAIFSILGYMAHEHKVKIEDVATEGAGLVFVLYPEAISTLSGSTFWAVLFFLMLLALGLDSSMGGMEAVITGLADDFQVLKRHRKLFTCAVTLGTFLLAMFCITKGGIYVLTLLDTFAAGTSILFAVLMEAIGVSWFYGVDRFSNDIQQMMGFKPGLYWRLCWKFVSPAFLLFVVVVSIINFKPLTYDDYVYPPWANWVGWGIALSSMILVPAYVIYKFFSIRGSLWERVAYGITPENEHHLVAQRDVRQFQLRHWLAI
hDAT, sequence (Q01959 whole entry): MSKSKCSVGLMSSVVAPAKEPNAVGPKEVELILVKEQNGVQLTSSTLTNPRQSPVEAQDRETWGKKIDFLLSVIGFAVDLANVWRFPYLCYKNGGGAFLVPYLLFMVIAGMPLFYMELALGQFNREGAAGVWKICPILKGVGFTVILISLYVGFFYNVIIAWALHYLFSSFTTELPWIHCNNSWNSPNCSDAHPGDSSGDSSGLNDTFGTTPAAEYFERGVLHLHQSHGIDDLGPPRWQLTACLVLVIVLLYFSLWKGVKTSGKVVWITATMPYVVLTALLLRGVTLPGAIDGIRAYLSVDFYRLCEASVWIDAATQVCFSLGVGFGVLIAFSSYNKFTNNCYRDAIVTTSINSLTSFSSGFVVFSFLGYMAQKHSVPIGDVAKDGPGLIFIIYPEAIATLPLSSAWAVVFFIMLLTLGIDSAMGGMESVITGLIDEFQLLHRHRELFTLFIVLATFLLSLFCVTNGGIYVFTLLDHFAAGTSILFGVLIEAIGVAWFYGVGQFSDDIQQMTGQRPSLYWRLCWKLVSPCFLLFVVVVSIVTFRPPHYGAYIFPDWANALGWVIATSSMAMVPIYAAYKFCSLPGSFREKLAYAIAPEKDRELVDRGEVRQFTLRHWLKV
rSERT, sequence (P31652 whole entry): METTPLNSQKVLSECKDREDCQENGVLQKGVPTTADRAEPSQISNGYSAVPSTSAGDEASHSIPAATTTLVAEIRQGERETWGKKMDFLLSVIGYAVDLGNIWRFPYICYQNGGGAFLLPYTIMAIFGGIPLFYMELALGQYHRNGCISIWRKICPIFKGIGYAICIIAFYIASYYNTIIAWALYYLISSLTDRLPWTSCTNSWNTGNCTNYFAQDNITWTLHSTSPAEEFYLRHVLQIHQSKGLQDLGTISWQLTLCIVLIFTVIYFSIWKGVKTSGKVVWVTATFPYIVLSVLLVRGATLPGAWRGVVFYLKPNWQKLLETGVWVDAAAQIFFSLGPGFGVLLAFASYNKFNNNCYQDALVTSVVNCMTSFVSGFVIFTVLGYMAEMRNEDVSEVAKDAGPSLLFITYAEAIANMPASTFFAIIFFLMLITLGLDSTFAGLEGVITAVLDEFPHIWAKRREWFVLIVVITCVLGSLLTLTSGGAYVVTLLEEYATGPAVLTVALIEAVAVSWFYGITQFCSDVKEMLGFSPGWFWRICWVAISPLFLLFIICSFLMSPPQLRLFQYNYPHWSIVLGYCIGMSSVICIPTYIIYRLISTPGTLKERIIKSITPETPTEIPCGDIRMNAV
T2 sequence (P31645 whole entry): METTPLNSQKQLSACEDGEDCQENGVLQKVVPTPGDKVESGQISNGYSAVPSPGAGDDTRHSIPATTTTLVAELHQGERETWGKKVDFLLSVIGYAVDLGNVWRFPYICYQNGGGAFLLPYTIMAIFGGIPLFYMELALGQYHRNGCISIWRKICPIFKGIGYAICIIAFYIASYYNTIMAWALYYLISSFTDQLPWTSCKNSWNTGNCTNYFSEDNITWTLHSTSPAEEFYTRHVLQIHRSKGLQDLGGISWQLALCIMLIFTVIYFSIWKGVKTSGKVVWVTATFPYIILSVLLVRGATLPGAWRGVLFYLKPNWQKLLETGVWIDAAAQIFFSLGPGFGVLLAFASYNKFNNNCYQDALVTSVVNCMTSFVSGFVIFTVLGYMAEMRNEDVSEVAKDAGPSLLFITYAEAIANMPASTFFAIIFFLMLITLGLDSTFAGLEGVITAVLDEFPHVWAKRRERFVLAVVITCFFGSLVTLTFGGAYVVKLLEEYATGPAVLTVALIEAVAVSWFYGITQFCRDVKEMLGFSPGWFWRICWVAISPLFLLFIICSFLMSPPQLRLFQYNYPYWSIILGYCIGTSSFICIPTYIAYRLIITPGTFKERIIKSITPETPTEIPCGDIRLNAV

`CNC(C)C(=O)c1ccccc1C(F)(F)F` (centres unmarked) [2-TFMAP, 2-(methylamino)-1-(2-tri-fluoromethylphenyl)propan-1-one] gave an EC50 (rSERT; [13]) of 8.4 ± 0.8 µM, an IC50 (hNET [1]) of 10 ± 3 µM and an EC50 (rNET; [14]) of 2.2 ± 0.3 µM. For the same compound, the IC50 (hSERT [2]) was 239 ± 13 µM, the IC50 (hDAT) was 689 ± 160 µM and the EC50 (rDAT [3]) was 8 ± 0.9 µM.
For `CNC(C)C(=O)c1cccc(C(F)(F)F)c1` (centres unmarked) [3-TFMAP, 2-(methylamino)-1-(3-trifluoromethylphenyl)propan-1-one], the EC50 (rSERT; [13]) was 0.38 ± 0.06 µM, the “Fold more potent than methcathinone as [3H]5-HT releasing agent” value (rSERT) was 10 fold and the IC50 (hNET [1]) was 3 ± 0.8 µM. The EC50 (rNET; [14]) was 2.7 ± 0.8 µM, the IC50 (hSERT [2]) was 11.3 ± 0.4 µM and the IC50 (hDAT) was 136 ± 8 µM. The EC50 (rDAT [3]) was 0.61 ± 0.09 µM.
In the case of `CNC(C)C(=O)c1cccc(Br)c1` (centres unmarked) [3-bromomethcathinone], the “Locomotor effects in vivo compared to methcathinone” value [4] is given as “fewer locomotor effects”.
For `CNC(C)C(=O)c1ccc(C(F)(F)F)cc1` (centres unmarked) [4-TFMAP, 2-(methylamino)-1-(4-trifluoromethylphenyl)propan-1-one], the EC50 (rSERT; EC50 for [3H]5-HT release at rSERT, rat brain synaptosomes) was 0.186 µM, the EC50 (rSERT; [13]) was 0.19 ± 0.03 µM and the “Fold more potent than methcathinone as [3H]5-HT releasing agent” value (rSERT) was 10 fold. For the same compound, the “Effect on horizontal locomotor activity” value [5] was “no effect; also recorded: nor did it stimulate locomotor activity”, the IC50 (hNET [1]) was 3 ± 0.9 µM and the EC50 (rNET; read-out: EC50 for [3H]MPP+ release at rNET) was 0.867 µM. For the same compound, the EC50 (rNET; [14]) was 0.9 ± 0.3 µM, the IC50 (hSERT [2]) was 4.5 ± 0.6 µM and the “Potency on dialysate 5-HT relative to methcathinone” value ([6]; nucleus accumbens) was “approximately 1/3”. For the same compound, the “Effect on extracellular 5-HT in nucleus accumbens” value [6] was “increased extracellular 5-HT; also recorded: dose-related increase in 5-HT efflux”, the IC50 (hDAT) was 200 ± 50 µM and the EC50 (rDAT [3]) was 2.7 ± 0.3 µM. The “Effect on extracellular dopamine in nucleus accumbens” value [7] was “no effect; also recorded: did not stimulate dopamine release”.
For `CNC(C)C(=O)c1ccc(Br)cc1` (centres unmarked) [4-bromomethcathinone], the “Locomotor effects in vivo compared to methcathinone” value [4] is given as “fewer locomotor effects”.
In the case of `CNC(C)C(=O)c1ccccc1` (centres unmarked) [Methcathinone, reference compound], the EC50 (rSERT; read-out: SERT [3H]5-HT release EC50, rat brain synaptosomes, mean ±S.E.M.) is listed as 4 ± 1 µM, the IC50 (hNET [8]) is listed as 0.5 ± 0.1 µM and the IC50 (rDAT [9]) is listed as 0.36 ± 0.06 µM. The EC50 (rNET; [14]) was 0.02 ± 0.003 µM, the “Effect on extracellular 5-HT in nucleus accumbens” value [6] was “large dose-dependent increases” and the IC50 (hSERT [10]) was 35 ± 5 µM. The EC50 (rDAT [3]; read-out: DAT [3H]MPP+ release EC50, rat striatal synaptosomes, mean ±S.E.M.) was 0.02 ± 0.001 µM, the “Potency as dopamine releasing agent relative to 5-HT releaser in vivo” value ([7]; rat nucleus accumbens) was “about twice as potent” and the “Effect on extracellular dopamine in nucleus accumbens” value [7] was “large dose-dependent increases”.
In the case of `CNC(C)C(=O)c1ccc(C)cc1` (centres unmarked) [mephedrone, 4-methylmethcathinone], the “Effect on locomotor activity” value ([4]; 1 and 3 mg/kg, ref Baumann et al., 2012, Kehr et al. (2011)) is listed as “dose-related locomotor stimulation”, the “Effect on 5-HT release in nucleus accumbens” value [11] is listed as “stimulated both 5-HT and DA release” and the “Effect on DA release in nucleus accumbens” value [12] is listed as “stimulated both 5-HT and DA release”.
In the case of [^3H]methcathinone, the Km (human SERT) is listed as 0.244 µM.
